# Results reported in publication PMC2966122 (The Journal of Biological Chemistry, 2010).
# B1: Mouse galectin-3: Recombinant mouse galectin-3 orthologue (protein, UniProt P16110 2-264, looked up)
# Galectin-3: ADSFSLNDALAGSGNPNPQGYPGAWGNQPGAGGYPGAAYPGAYPGQAPPGAYPGQAPPGAYPGQAPPSAYPGPTAPGAYPGPTAPGAYPGQPAPGAFPGQPGAPGAYPQCSGGYPAAGPYGVPAGPLTVPYDLPLPGGVMPRMLITIMGTVKPNANRIVLDFRRGNDVAFHFNPRFNENNRRVIVCNTKQDNNWGKEERQSAFPFESGKPFKIQVLVEADHFKVAVNDAHLLQYNHRMKNLREISQLGISGDITLTSANHAMI
# B2: Rat galectin-3: Rat galectin-3 orthologue, not available for study here; literature data (protein, UniProt P08699 2-262, looked up)
# Galectin-3: ADGFSLNDALAGSGNPNPQGWPGAWGNQPGAGGYPGASYPGAYPGQAPPGGYPGQAPPSAYPGPTGPSAYPGPTAPGAYPGPTAPGAFPGQPGGPGAYPSAPGAYPSAPGAYPATGPFGAPTGPLTVPYDMPLPGGVMPRMLITIIGTVKPNANSITLNFKKGNDIAFHFNPRFNENNRRVIVCNTKQDNNWGREERQSAFPFESGKPFKIQVLVEADHFKVAVNDVHLLQYNHRMKNLREISQLGIIGDITLTSASHAMI
# Key:
# [1] = Glycan array binding of FITC-labeled galectins; conditions: for Glycans bound on the array: 200 μg/ml galectin; for Glycans bound on the array (overall): all glycans of the array; for Affinity for sialylated (and sulfated) galactosides on the array: site B
# How it was run: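 The printed array carries 406 glycans, six spots each, on NHS-activated glass. FITC-galectins at 200 μg/ml in Tris-buffered saline pH 7.4 (2 mM CaCl2, 2 mM MgCl2, 1% BSA, 0.05% Tween 20) were incubated 60 min at room temperature in the dark under a coverslip, then washed and dried. Slides were scanned at 488 nm and read as RFU (ceiling 40,000). Highest and lowest spots were dropped and the remaining four averaged.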
# [2] = test system: neutrophils; assay: Galectin binding to neutrophils; format: cell-based, human; conditions: FITC-labeled galectin 40 μg/ml
# How it was run: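 Human blood neutrophils from buffy coats (dextran sedimentation, Ficoll-Paque) were pretreated at 37 °C with or without TNFα, or held at 4 °C without it. They were then incubated 1 h at 4 or 37 °C with FITC-galectin (40 μg/ml) and washed twice in PBS/0.02% NaN3/EDTA. Flow cytometry gave geometric mean fluorescence from three neutrophil batches (mean, S.E.), with paired one-tailed t tests.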
# [3] = test system: SKBR3 cells; assay: Localization of EGFP-galectin-3 and mutants in transfected cells; format: cell-based, human; conditions: EGFP fusion protein; for Entry into vesicles: stably transfected
# How it was run: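 SKBR3 breast cancer cells were Lipofectamine-transfected with pEGFP-C1 EGFP-galectin-3 constructs and grown in RPMI 1640/10% FBS with 1 mg/ml G418 for ≥2 weeks to obtain stable lines. Cells were grown 1–2 days on coverslips, fixed in 4% paraformaldehyde, mounted with DAPI and viewed by epifluorescence microscopy. Fluorescent vesicles (dots) per cell were counted in 300 cells per construct.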
# [4] = cited from earlier work
# [5] = cited from earlier work; remark: listed apart in the source
# [6] = Fluorescence anisotropy; format: binding; conditions: for Affinity for 3-sialylated galactosides: probes 6–9 (6–8 for Xenopus); for Affinity for 3-sialylated galactosides / Affinity for GlcNAcβ1–3-substituted galactosides: relative to human wild type galectin-3; for Affinity for GlcNAcβ1–3-substituted galactosides: probes 9–15; for Binding to glycans where LacNAc or Galβ1–3GlcNAc is likely in site C-D: e.g. probes 2, 3, 7 and 8
# How it was run: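 Equilibrium fluorescence anisotropy with 0.1 μM fluorescein-tagged saccharide probe (15 probes) titrated with 0.05–80 μM lactose-freed galectin. Read at room temperature and after incubation on ice (about 4 °C), ex 485/em 520 nm. Kd derived from the binding curve using probe-alone (A0) and saturated (Amax) anisotropy, with Amax extrapolated for partial curves. Not detected if anisotropy stayed ≤50 mA at 50 μM galectin.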
# [7] = cited from earlier work; remark: listed apart in the source
# [8] = test system: neutrophils; conditions: cited from earlier work
# [9] = test system: MDCK cells; conditions: EGFP fusion protein in MDCK cells; cited from earlier work
# [10] = test system: Shigella bacteria; conditions: cited from earlier work
# [11] = test system: intracellular anti-apoptotic effect; conditions: cited from earlier work
# [12] = test system: N-Ras to K-Ras activation; conditions: cited from earlier work
# [13] = test system: TNFα-primed neutrophils; assay: NADPH oxidase activation of TNFα-primed neutrophils; format: cell-based, human; conditions: for Activation of primed neutrophils (release of oxygen radicals): dose response relative to wild type galectin-3 run in parallel, up to 3.5 μM
# How it was run: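 Human neutrophils (1 × 10^7/ml) were primed 20 min at 37 °C with TNFα 10 ng/ml. Tubes held 10^6 cells and were equilibrated 5 min at 37 °C before galectin was added. Chemiluminescence was recorded continuously. Extracellular superoxide was read with HRP (4 units) plus isoluminol (6 × 10^-5 M). Intracellular ROS was read with SOD (50 units), catalase (2000 units) and luminol (2 × 10^-5 M). Peak responses were normalized to the parallel 3.5 μM wild-type peak.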
# [14] = compared with human galectin-3; cited from earlier work
molecule,measurement,setting,value
wild type galectin-3: Recombinant human galectin-3 produced in E. coli; expressed as EGFP fusion in SKBR3 cells,Binding of galactosides with 3-linked N-glycoloyl neuraminic acid (NeuGc),[1]; compared with NeuAc,equally well
same,Glycans bound on the array,[1]; glycans with a LacNAc available for binding in site C-D,45 of 94
same,Glycans bound on the array,[1]; glycans with available Galβ1–3GlcNAc,15 of 36
same,Glycans bound on the array,[1]; glycans with only Galβ1–3GalNAc available,did not bind at all
same,Glycans bound on the array,[1]; glycans with only lactose available,6 of 24
same,Binding to primed and non-primed neutrophils,[2],about equally well
same,Increase in binding after TNFα priming,[2],30–50%
same,Entry into vesicles,[3],entered vesicles in some of the cells
same,Cells with dots (galectin containing vesicles),[3]; depending on how confluent the cells were,15–30 % of cells
same,Enhancement of binding affinity by addition of GalNAcα1–3 or Galα1–3,[4],10–25 fold
same,Affinity for Galβ1–3GalNAc lower than for LacNAc,[5],10–50 fold
"A146Q: Human galectin-3 point mutant in site B, Ala-146 to Gln",Affinity for glycans with GalNAcα in site B on the array,[1]; but not those with Galα (blood group B type),selective loss of affinity
same,Affinity for 3-sialylated galactosides,[6],slightly reduced affinity
same,Affinity for GlcNAcβ1–3-substituted galactosides,[6],"retained affinity, albeit lower"
R186S: Human galectin-3 mutant replacing Arg-186 with Ser (site D),Glycans bound on the array (overall),[1],bound only one glycan
same,Binding to glycans where LacNAc or Galβ1–3GlcNAc is likely in site C-D,[6],lost binding
same,Affinity for glycans with Lac in site C-D,[6]; relative to wild type,retained reduced affinity
same,Binding to primed and non-primed neutrophils,[2],did not bind any of the neutrophil preparations
same,Entry into vesicles,[3],not visible in vesicles
same,Ability to bind human serum glycoproteins,[7],completely lost the ability to bind human serum glycoproteins
same,Ability to promote the phagocytosis of apoptotic cells by neutrophils,[8],lost
same,Vesicle entry and apical targeting of glycoproteins,[9],did not enter vesicles and did not direct apical targeting of glycoproteins
same,Accumulation around invading Shigella bacteria,[10],did not accumulate around invading Shigella bacteria
"G182A: Human galectin-3 point mutant near site C, Gly-182 to Ala",Binding to Galβ1–3GlcNAc containing glycans on the array,[1]; relative to wild type,"preferentially, although not exclusively, lost binding"
same,Entry into vesicles,[3],much fewer in number per cell
same,Intracellular anti-apoptotic effect,[11],lost
same,Induction of a shift from N-Ras to K-Ras activation,[12],lost
"K176L: Human galectin-3 point mutant in site B, Lys-176 to Leu",Affinity for sialylated (and sulfated) galactosides on the array,[1]; relative to wild type,lost affinity
same,Affinity for 3-sialylated galactosides,[6],lost affinity
same,Affinity for GlcNAcβ1–3-substituted galactosides,[6],significantly better than wild type galectin-3
same,Activation of primed neutrophils (release of oxygen radicals),[13],clearly increased potency
same,Binding to primed and non-primed neutrophils,[2],about equally well
same,Increase in binding after TNFα priming,[2],30–50%
K176L/N180T: Human galectin-3 double mutant obtained by a mistake in primer design,Affinity for some of the longer GlcNAcβ-extended galactosides,[6]; compared with K176L,slightly increased affinity
same,Concentration inducing significant neutrophil activation,[13]; TNFα-primed neutrophils,≤ 0.2 µM
same,Activation of primed neutrophils (release of oxygen radicals),[13],clearly increased potency
"R186I: Human galectin-3 mutant replacing Arg-186 with Ile, as found in galectin-8N",Glycans bound on the array (overall),[1],bound a few more glycans
same,"Background binding, maximum",[1]; remaining 227 glycans not expected to bind galectins,2674 RFU
same,Binding to glycans where LacNAc or Galβ1–3GlcNAc is likely in site C-D,[6],lost binding
same,Affinity for glycans with Lac in site C-D,[6]; relative to wild type,retained reduced affinity
"R144S: Human galectin-3 point mutant in site B, Arg-144 to Ser",Affinity for sialylated (and sulfated) galactosides on the array,[1]; relative to wild type,lost affinity
same,Affinity for the GalNAcα extended galactoside,"[6]; probe 5 (A-tetrasaccharide), relative to wild type",increased affinity
same,Affinity for 3-sialylated galactosides,[6],lost affinity
same,Affinity for GlcNAcβ1–3-substituted galactosides,[6],lost affinity
B1,Affinity for GlcNAcβ1–3-substituted galactosides,[6],lower affinity for all the saccharide probes tested and most significantly for the ones extended by GlcNAcβ
same,Affinity for all the saccharide probes tested,[6]; relative to human galectin-3,lower affinity
B2,Lower affinity for NeuAcα2–3Lac,[14],~5 fold
